Test results taken from ChEMBL document CHEMBL1149790, “Synthesis of some novel thiourea derivatives obtained from 5-[(4-aminophenoxy)methyl]-4-alkyl/aryl-2,4-dihydro-3H-1,2,4-triazole-3-thiones and evaluation as antiviral/anti-HIV and anti-tuberculosis agents” (Eur J Med Chem, 2008).
Converted amounts (≈) assume the structure as drawn.

Legend:
[1] = system: Vaccinia virus; assay: Antiviral activity against Vaccinia virus in human E6SM cells assessed as reduction of virus-induced cytopathogenicity; type: functional; conditions: Orthopoxvirus vaccinia
Method in brief: (§1)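 Confluent cell monolayers (E6SM, HEL, HeLa or Vero, per line) inoculated with 100 CCID50 virus; 1 h adsorption, residual virus removed, then incubated with compound at 400, 200, 100 … µg/ml. Cytopathicity scored once complete in untreated virus controls; MIC = concentration inhibiting virus-induced cytopathicity.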

[2] = system: Vaccinia virus; assay: Antiviral activity against Vaccinia virus in human HEL cells assessed as reduction of virus-induced cytopathogenicity; type: functional; conditions: Orthopoxvirus vaccinia; method in brief: as §1

`NC(=O)c1ncn([C@@H]2O[C@H](CO)[C@@H](O)[C@H]2O)n1` [RIBAVIRIN] was tested, and the MIC [1] was 48 µg/mL (≈ 197 µM) and the MIC [2] was 48 µg/mL (≈ 197 µM).

In the case of `CCn1c(COc2ccc(NC(=S)Nc3ccccc3)cc2)n[nH]c1=S`, the MIC [1] is reported as > 80 µg/mL and the MIC [2] is reported as > 80 µg/mL.

In the case of `Cn1c(COc2ccc(NC(=S)Nc3ccccc3)cc2)n[nH]c1=S`, the MIC [1] is reported as > 80 µg/mL and the MIC [2] is reported as > 80 µg/mL.

`C=CCn1c(-c2ccc(NC(=S)NC)cc2)n[nH]c1=S` showed an MIC [1] of 240 µg/mL (≈ 786 µM) and an MIC [2] of 240 µg/mL (≈ 786 µM).

In the case of `CCNC(=S)Nc1ccc(OCc2n[nH]c(=S)n2-c2ccccc2)cc1`, the MIC [1] is reported as > 400 µg/mL and the MIC [2] is reported as > 400 µg/mL.

With `C=CCn1c(COc2ccc(NC(=S)Nc3ccccc3)cc2)n[nH]c1=S` the MIC [1] was > 80 µg/mL and the MIC [2] was > 80 µg/mL.

`CNC(=S)Nc1ccc(-c2nnc(SCc3ccccc3)n2C)cc1` was tested, and the MIC [1] was > 16 µg/mL and the MIC [2] was > 16 µg/mL.

In the case of `S=C(Nc1ccccc1)Nc1ccc(OCc2n[nH]c(=S)n2-c2ccccc2)cc1`, the MIC [1] is reported as > 80 µg/mL and the MIC [2] is reported as > 80 µg/mL.

For `C=CCNC(=S)Nc1ccc(-c2n[nH]c(=S)n2-c2ccccc2)cc1`, the MIC [1] was > 80 µg/mL and the MIC [2] was > 80 µg/mL.

`O=c1[nH]c(=O)n([C@H]2C[C@H](O)[C@@H](CO)O2)cc1/C=C/Br` [BRIVUDINE] was tested, and the MIC [1] was 3.2 µg/mL (≈ 9.61 µM) and the MIC [2] was 3.2 µg/mL (≈ 9.61 µM).

`C=CCNC(=S)Nc1ccc(-c2nnc(SCc3ccc(Cl)cc3Cl)n2-c2ccccc2)cc1` was tested, and the MIC [1] was > 16 µg/mL and the MIC [2] was > 16 µg/mL.

For `CCNC(=S)Nc1ccc(OCc2n[nH]c(=S)n2CC)cc1`, the MIC [1] was 240 µg/mL (≈ 711 µM) and the MIC [2] was 240 µg/mL (≈ 711 µM).

With `Cn1c(-c2ccc(NC(=S)Nc3ccccc3)cc2)n[nH]c1=S` the MIC [1] was > 80 µg/mL and the MIC [2] was > 80 µg/mL.

For `C=CCn1c(COc2ccc(NC(=S)NCC)cc2)n[nH]c1=S`, the MIC [1] was > 400 µg/mL and the MIC [2] was > 400 µg/mL.

With `CNC(=S)Nc1ccc(OCc2n[nH]c(=S)n2C)cc1` the MIC [1] was > 400 µg/mL and the MIC [2] was > 400 µg/mL.

Compound `C=CCNC(=S)Nc1ccc(-c2n[nH]c(=S)n2C)cc1` has an MIC [1] of 240 µg/mL (≈ 786 µM) and an MIC [2] of 240 µg/mL (≈ 786 µM).

For `S=C(Nc1ccccc1)Nc1ccc(-c2n[nH]c(=S)n2-c2ccccc2)cc1`, the MIC [1] was > 80 µg/mL and the MIC [2] was > 80 µg/mL.

`C=CCNC(=S)Nc1ccc(-c2n[nH]c(=S)n2CC)cc1` showed an MIC [1] of 240 µg/mL (≈ 751 µM) and an MIC [2] of 240 µg/mL (≈ 751 µM).

Compound `CCNC(=S)Nc1ccc(-c2n[nH]c(=S)n2C)cc1` has an MIC [1] of 240 µg/mL (≈ 818 µM) and an MIC [2] of 240 µg/mL (≈ 818 µM).

In the case of `Nc1nc2c(ncn2COC(CO)CO)c(=O)[nH]1` [GANCICLOVIR], the MIC [1] is reported as > 100 µg/mL and the MIC [2] is reported as > 100 µg/mL.

`C=CCNC(=S)Nc1ccc(-c2n[nH]c(=S)n2CC=C)cc1` was tested, and the MIC [1] was > 400 µg/mL and the MIC [2] was > 80 µg/mL.

`C=CCNC(=S)Nc1ccc(OCc2n[nH]c(=S)n2CC)cc1` was tested, and the MIC [1] was 240 µg/mL (≈ 687 µM) and the MIC [2] was 240 µg/mL (≈ 687 µM).

`C=CCn1c(-c2ccc(NC(=S)Nc3ccccc3)cc2)n[nH]c1=S` was tested, and the MIC [1] was > 16 µg/mL and the MIC [2] was > 16 µg/mL.

For `CCCCCCNC(=S)Nc1ccc(-c2n[nH]c(=S)n2C)cc1`, the MIC [1] was 80 µg/mL (≈ 229 µM) and the MIC [2] was 80 µg/mL (≈ 229 µM).

Compound `CNC(=S)Nc1ccc(-c2n[nH]c(=S)n2C)cc1` has an MIC [1] of 240 µg/mL (≈ 859 µM) and an MIC [2] of 240 µg/mL (≈ 859 µM).

In the case of `Cn1c(COc2ccc(N)cc2)n[nH]c1=S`, the MIC [1] is reported as 240 µg/mL (≈ 1020 µM) and the MIC [2] is reported as 240 µg/mL (≈ 1020 µM).

In the case of `CCCCCCNC(=S)Nc1ccc(-c2n[nH]c(=S)n2CC)cc1`, the MIC [1] is reported as > 80 µg/mL and the MIC [2] is reported as > 80 µg/mL.

With `C=CCNC(=S)Nc1ccc(OCc2n[nH]c(=S)n2C)cc1` the MIC [1] was > 400 µg/mL and the MIC [2] was > 400 µg/mL.

Compound `CCn1c(COc2ccc(N)cc2)n[nH]c1=S` has an MIC [1] of 240 µg/mL (≈ 959 µM) and an MIC [2] of 240 µg/mL (≈ 959 µM).

`C=CCNC(=S)Nc1ccc(-c2n[nH]c(=S)n2CCc2ccccc2)cc1` was tested, and the MIC [1] was > 80 µg/mL and the MIC [2] was > 80 µg/mL.

In the case of `C=CCn1c(COc2ccc(NC(=S)NC)cc2)n[nH]c1=S`, the MIC [1] is reported as > 400 µg/mL and the MIC [2] is reported as > 400 µg/mL.

In the case of `CCNC(=S)Nc1ccc(-c2n[nH]c(=S)n2-c2ccccc2)cc1`, the MIC [1] is reported as > 3.2 µg/mL and the MIC [2] is reported as > 3.2 µg/mL.

In the case of `CCCCCCNC(=S)Nc1ccc(-c2n[nH]c(=S)n2CCCCCC)cc1`, the MIC [1] is reported as > 3.2 µg/mL and the MIC [2] is reported as > 3.2 µg/mL.

For `C=CCNC(=S)Nc1ccc(-c2n[nH]c(=S)n2CCCCCC)cc1`, the MIC [1] was > 16 µg/mL and the MIC [2] was > 16 µg/mL.

`CCn1c(COc2ccc(NC(=S)NC)cc2)n[nH]c1=S` was tested, and the MIC [1] was > 400 µg/mL and the MIC [2] was > 400 µg/mL.

`C=CCNC(=S)Nc1ccc(OCc2n[nH]c(=S)n2-c2ccccc2)cc1` showed an MIC [1] of 240 µg/mL (≈ 604 µM) and an MIC [2] of 240 µg/mL (≈ 604 µM).

In the case of `CCNC(=S)Nc1ccc(OCc2n[nH]c(=S)n2C)cc1`, the MIC [1] is reported as > 400 µg/mL and the MIC [2] is reported as > 400 µg/mL.

For `Nc1ccc(OCc2n[nH]c(=S)n2-c2ccccc2)cc1`, the MIC [1] was > 400 µg/mL and the MIC [2] was > 400 µg/mL.

Compound `C=CCNC(=S)Nc1ccc(OCc2n[nH]c(=S)n2CC=C)cc1` has an MIC [1] of 240 µg/mL (≈ 664 µM) and an MIC [2] of 240 µg/mL (≈ 664 µM).

For `S=C(Nc1ccc(Cl)cc1)Nc1ccc(-c2n[nH]c(=S)n2-c2ccccc2)cc1`, the MIC [1] was > 16 µg/mL and the MIC [2] was > 16 µg/mL.

In the case of `Nc1nc2c(ncn2COCCO)c(=O)[nH]1` [ACYCLOVIR], the MIC [1] is reported as > 400 µg/mL and the MIC [2] is reported as > 400 µg/mL.

For `CCCCCCNC(=S)Nc1ccc(-c2n[nH]c(=S)n2-c2ccccc2)cc1`, the MIC [1] was > 16 µg/mL and the MIC [2] was > 16 µg/mL.

`CNC(=S)Nc1ccc(OCc2n[nH]c(=S)n2-c2ccccc2)cc1` was tested, and the MIC [1] was > 400 µg/mL and the MIC [2] was > 400 µg/mL.

With `C=CCn1c(COc2ccc(N)cc2)n[nH]c1=S` the MIC [1] was > 400 µg/mL and the MIC [2] was > 400 µg/mL.

In the case of `CNC(=S)Nc1ccc(-c2n[nH]c(=S)n2-c2ccccc2)cc1`, the MIC [1] is reported as > 80 µg/mL and the MIC [2] is reported as > 80 µg/mL.

`C=CCNC(=S)Nc1ccc(-c2nnc(SCc3ccc(Cl)cc3Cl)n2C)cc1` was tested, and the MIC [1] was > 16 µg/mL and the MIC [2] was > 16 µg/mL.
